Our source for the Tm and folding enthalpy values is the array DNA melting data of Ke et al. (doi:10.1101/2024.01.08.574731).

Data set [1] can be described thus: melting temperature; fluorescence melt of hairpins on a sequencing array, two-state fit, raised by 9.35 °C to match UV melts. As to conditions: sodium 0.088 M. A digest of the protocol:
(§1)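 Two-state fits, bootstrapped, provided melting temperature and folding enthalpy from Cy3 fluorescence normalised to pre-quench Cy3 and to control constructs. Library hairpins with annealed Cy3 and quencher oligos were imaged on a sequenced MiSeq flow cell in 50 mM Na-HEPES pH 8.0, 25 mM NaCl, at 2.5 °C intervals up to 60 °C. Four replicates were combined with inverse-variance weighting. A 9.35 °C upward shift was applied to fitted temperatures to match UV melts.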

Data set [2] is described as follows: folding enthalpy; higher = less favourable; fluorescence melt of hairpins on a sequencing array, two-state fit. Conditions: sodium 0.088 M. The method, boiled down: as §1

GCCCTAGGAAACTAAGGC (((.(((....))).))): in data set [1], the Tm is 34 °C. Also, the folding enthalpy in data set [2] was -21.1 kcal/mol.

For GCGGATTCCCGC ((((....)))), the Tm in data set [1] worked out at 55 °C. Also, in data set [2], the folding enthalpy is -20.8 kcal/mol.

As to GAAAATGAAAATTTTC ((((((....)))))), the Tm in data set [1] came out at 38.6 °C. In addition, the folding enthalpy in data set [2] was -23.1 kcal/mol.

As to GTAGACGGAAACGTTTGC (.(.(((....))).).), in data set [1], the Tm was found to be 29.6 °C. In addition, the folding enthalpy in data set [2] is -16.7 kcal/mol.

With GATCTAGCCGTAGATC ((((((....)))))), the Tm in data set [1] was 44.5 °C. Besides, the folding enthalpy in data set [2] is -31.2 kcal/mol.

Turning to GTTCAAGGAAACTTGAGC (.(((((....))))).), the Tm in data set [1] was 40.1 °C. In data set [2], the folding enthalpy is -22.5 kcal/mol.

GATCAGTCCGCTGATC ((((((....)))))): the Tm in data set [1] worked out at 53.1 °C. The folding enthalpy in data set [2] was -53.2 kcal/mol.

For the sequence GCCATGCGAAAGCGCGGC (((..((....))..))), in data set [1], the Tm came out at 59.2 °C. For the same sequence, the folding enthalpy in data set [2] was -20 kcal/mol.

As to GGTCACGGAAACATGACC (((((.(....).))))), the Tm in data set [1] was 44.4 °C. For the same sequence, the folding enthalpy in data set [2] is -28.4 kcal/mol.

As for GTCTGGCGAAAGCCTGAC (((.(((....))).))), the Tm in data set [1] turned out to be 62 °C. Moreover, the folding enthalpy in data set [2] was -26.8 kcal/mol.

For GCCTATTCGAAAGAAGGC (((..(((....)))))), in data set [1], the Tm turned out to be 38.2 °C. For the same sequence, the folding enthalpy in data set [2] was -20.6 kcal/mol.

On to GATCAGGTTCTGATC ((((((...)))))), for which the Tm in data set [1] came to 50.5 °C. Also, the folding enthalpy in data set [2] is -34.1 kcal/mol.

Take GTTGTTGGAAACGACAAC (((((.(....).))))): the Tm in data set [1] worked out at 48.4 °C. Further, in data set [2], the folding enthalpy is -8.7 kcal/mol.

In the case of GGCCTGCGAAAGCAGCC (((.(((....)))))), the Tm in data set [1] is 61.1 °C. The folding enthalpy in data set [2] is -15.8 kcal/mol.

As to GTATCTCGAAAGAGTTAC (((.(((....))).))), the Tm in data set [1] was 36.4 °C. Also, the folding enthalpy in data set [2] was -26.6 kcal/mol.

With GTGCTCCCGAAAGGGCAC (((..(((....)))))), the Tm in data set [1] was found to be 49.8 °C. The folding enthalpy in data set [2] is -19.9 kcal/mol.

As to GATCGCCGCCGCGATC ((((((....)))))), the Tm in data set [1] was determined as 66.6 °C. For the same sequence, the folding enthalpy in data set [2] was -36 kcal/mol.

Turning to GGGGGCGGAAACGCTCCC (((.(((....))).))), the Tm in data set [1] came to 67.6 °C. In addition, in data set [2], the folding enthalpy was -32.6 kcal/mol.

As for CGATACCGGAAACGGTCG (((..(((....)))))), the Tm in data set [1] amounted to 35.1 °C. For the same sequence, the folding enthalpy in data set [2] was -12.3 kcal/mol.

GTTATAGGAAACTATGAC ((.((((....)))).)): the Tm in data set [1] came out at 33 °C. Besides, the folding enthalpy in data set [2] is -23 kcal/mol.

GGGACCGAAAGGTAACCC ((((((....)))..))): the Tm in data set [1] was 46.1 °C. Moreover, in data set [2], the folding enthalpy was -18.9 kcal/mol.

Regarding GCCGACGGAAACGTTGGC (((.(((....))).))), the Tm in data set [1] stood at 63.9 °C. Also, the folding enthalpy in data set [2] is -45.5 kcal/mol.

Take GATCAGAGACCTGATC ((((((....)))))): the Tm in data set [1] is 45.6 °C. Besides, in data set [2], the folding enthalpy is -34.6 kcal/mol.

In the case of GCGTACAAACGC ((((....)))), the Tm in data set [1] came to 51.1 °C. For the same sequence, in data set [2], the folding enthalpy is -21.5 kcal/mol.

GTGCACGAAAGTGTCAC ((((((....))).))): the Tm in data set [1] was determined as 54.5 °C. Besides, the folding enthalpy in data set [2] was -22.3 kcal/mol.

As for GATCTCTCGGAGATC ((((((...)))))), in data set [1], the Tm stood at 55.6 °C. Further, in data set [2], the folding enthalpy is -37.1 kcal/mol.

For GCCTTGCGAAAGCATGGC (((.(((....))).))), in data set [1], the Tm came to 62.1 °C. Besides, the folding enthalpy in data set [2] was -44.8 kcal/mol.

In the case of GCTCGGCGAAAGCGAAGC (((..((....))..))), in data set [1], the Tm stood at 47.2 °C. In addition, the folding enthalpy in data set [2] is -13.1 kcal/mol.

In the case of GCTGCGCGAAAGCTAAGC (((..((....))..))), the Tm in data set [1] is 44 °C. Also, the folding enthalpy in data set [2] was -23.4 kcal/mol.

With GATCCAGTAGTGGATC ((((((....)))))), the Tm in data set [1] was 54.2 °C. Further, the folding enthalpy in data set [2] is -32 kcal/mol.

For GAAGTGGGAAACCATTTC (((.(((....))).))), the Tm in data set [1] worked out at 36.6 °C. Also, the folding enthalpy in data set [2] is -30.7 kcal/mol.

Turning to GCATGAGCGAAAGCTTGC (((..(((....)))))), the Tm in data set [1] was 45.6 °C. The folding enthalpy in data set [2] is -14.1 kcal/mol.

Turning to GTTGTTCGAAAGAATAAC (((.(((....))).))), in data set [1], the Tm stood at 45.6 °C. In addition, the folding enthalpy in data set [2] is -31.6 kcal/mol.

GCGGTGGGAAACCACTGC ((.((((....)))).)): in data set [1], the Tm turned out to be 60.4 °C. In addition, the folding enthalpy in data set [2] was -38.9 kcal/mol.

With GTGACGGGAAACCGTCGC (.(((((....))))).), the Tm in data set [1] is 62.6 °C. In data set [2], the folding enthalpy is -24.8 kcal/mol.

Take GTCACCGAAAGGTTTGAC ((((((....)))..))): the Tm in data set [1] was determined as 37.4 °C. For the same sequence, the folding enthalpy in data set [2] is -15.6 kcal/mol.

For GCCAACTCGAAAGAGGGC (((..(((....)))))), the Tm in data set [1] was found to be 47.3 °C. For the same sequence, in data set [2], the folding enthalpy was -20.2 kcal/mol.
